Experiment [1] deals with T1, S-adenosylmethionine decarboxylase proenzyme (Homo sapiens) (UniProt P17707).
T1 sequence (whole entry): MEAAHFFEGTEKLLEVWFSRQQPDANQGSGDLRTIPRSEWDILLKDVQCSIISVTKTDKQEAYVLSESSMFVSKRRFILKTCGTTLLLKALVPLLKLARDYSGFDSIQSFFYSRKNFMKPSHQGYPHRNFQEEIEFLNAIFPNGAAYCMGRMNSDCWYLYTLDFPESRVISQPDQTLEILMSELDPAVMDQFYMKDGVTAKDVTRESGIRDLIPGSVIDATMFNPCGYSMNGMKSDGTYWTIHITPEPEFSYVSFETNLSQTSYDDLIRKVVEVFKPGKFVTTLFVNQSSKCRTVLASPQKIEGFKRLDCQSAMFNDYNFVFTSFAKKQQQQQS
Put plainly: Inhibition of human C-terminal His-tagged AdoMetDC assessed as release of 14CO2 from S-adenosyl-L-[carboxy-14C]methionine at 100 uM.

The target of experiment [2] is T2, S-adenosylmethionine decarboxylase proenzyme (Homo sapiens, UniProt P17707).
T2 sequence (P17707 whole entry): T1 sequence (whole entry)
As to the kind of experiment: Inhibition of human C-terminal His-tagged AdoMetDC assessed as release of 14CO2 from S-adenosyl-L-[carboxy-14C]methionine. The procedure, abridged:
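Enzyme: human AdoMetDC from a pQE30 plasmid with the (H)6 tag at the C-terminus in place of the terminal -QQQQQS. Expressed in E. coli JM109 with IPTG induction overnight at 15 °C, then purified on Talon resin and Sephadex G-75 in putrescine-containing buffer. Assay used 1 nM enzyme, no inhibitor plus at least five inhibitor concentrations. IC50 came from curve fits of concentration versus % inhibition.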

Usually inhibition stands for the drop in the measured response relative to a control, in per cent. Usually IC50 stands for the midpoint of a concentration-inhibition curve.

Where only a bound is given, the exact number is not on record here.

Consider `CNCCCNC[C@H]1O[C@@H](n2c(NC)nc3c(N)ncnc32)[C@H](O)[C@@H]1O`, for which the inhibition in experiment [1] was below 5%.
Still for that read-out and setting: in the case of `CNCCNC[C@H]1O[C@@H](n2cnc3c(N)ncnc32)[C@H](O)[C@@H]1O` it was below 5%.
The same measure, in the same setting: in the case of `CNCCNC[C@H]1O[C@@H](n2c(C)nc3c(N)ncnc32)[C@H](O)[C@@H]1O` it was below 5%; in that of `CNCCCNC[C@H]1O[C@@H](n2c(-c3ccccc3)nc3c(N)ncnc32)[C@H](O)[C@@H]1O`, below 5%.
Same read-out and setting: in the case of `CN(CCCCON)C[C@H]1O[C@@H](n2c(-c3ccccc3)nc3c(N)ncnc32)[C@H](O)[C@@H]1O` it was below 5%.
For `CNc1nc2c(N)ncnc2n1[C@@H]1O[C@H](CN(C)CCCCON)[C@@H](O)[C@H]1O`, in experiment [2], the IC50 was 49 nM.
With `CN(CCCN)C[C@H]1O[C@@H](n2c(-c3ccccc3)nc3c(N)ncnc32)[C@H](O)[C@@H]1O`, the inhibition in experiment [1] is below 5%.
Regarding `CN(CCN)C[C@H]1O[C@@H](n2cnc3c(N)ncnc32)[C@H](O)[C@@H]1O`, in experiment [1], the inhibition is below 5%.
Still for that read-out and setting: as for `CN(CCON)C[C@H]1O[C@@H](n2c(-c3ccccc3)nc3c(N)ncnc32)[C@H](O)[C@@H]1O`, the figure is below 5%.
Consider `Cc1nc2c(N)ncnc2n1[C@@H]1O[C@H](C[S+](C)C)[C@@H](O)[C@H]1O`, for which the IC50 in experiment [2] was found to be 3000 nM.
As to `Cc1nc2c(N)ncnc2n1[C@@H]1O[C@H](CN(C)CC(N)=O)[C@@H](O)[C@H]1O`, the inhibition in experiment [1] is below 5%.
`CN(CCNC(=N)N)C[C@H]1O[C@@H](n2cnc3c(N)ncnc32)[C@H](O)[C@@H]1O`: the inhibition in experiment [1] was below 5%.

Values taken from ChEMBL document CHEMBL1140908, “New insights into the design of inhibitors of human S-adenosylmethionine decarboxylase: studies of adenine C8 substitution in structural analogues of S-adenosylmethionine” (J Med Chem, 2009).
